Measurements published in ChEMBL document CHEMBL1140100, “Flexible cyclic ethers/polyethers as novel P2-ligands for HIV-1 protease inhibitors: design, synthesis, biological evaluation, and protein-ligand X-ray studies” (J Med Chem, 2008).

How the values were obtained:
Protease = Protease (Human immunodeficiency virus 1, UniProt Q9YQ12); test: Inhibition of HIV1 protease
[1] = tested on: Human immunodeficiency virus 1; test: Antiviral activity against HIV1 LAI in human MT2 cells assessed as inhibition of virus-induced cytopathic effect; assay type: functional, organism-based; conditions: Human immunodeficiency virus 1, LAI
[2] = tested on: Human immunodeficiency virus 1; test: Antiviral activity against multidrug-resistant HIV1 with protease L10I, K43T, M46L, I54V, L63P, A71V, V82A, L90M, Q92K mutation in phytohemagglutininin-activated PBMC assessed as inhibition of p24G protein production; assay type: functional, organism-based
Summary of the method: (§1)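 Clinical HIV-1 isolates (ERS104pre as wild-type reference; multidrug-resistant isolates with the listed protease substitutions relative to consensus type B) were tested in phytohemagglutinin-activated human peripheral blood mononuclear cells. The endpoint was inhibition of p24Gag protein production, and IC50 was determined in triplicate.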

[3] = tested on: Human immunodeficiency virus 1; test: Antiviral activity against HIV1 ERS104 with protease L63P mutation in phytohemagglutininin-activated PBMC assessed as inhibition of p24G protein production; assay type: functional, organism-based; summary of the method: as §1
[4] = tested on: Human immunodeficiency virus 1; test: Antiviral activity against multidrug-resistant HIV1 with protease L10I, L24I, I33F, E35D, M36I, N37S, M46L, I54V, R57K, I62V, L63P, A71V, G73S, V82A mutation in phytohemagglutininin-activated PBMC assessed as inhibition of p24G protein production; assay type: functional, organism-based; summary of the method: as §1
[5] = tested on: Human immunodeficiency virus 1; test: Antiviral activity against multidrug-resistant HIV1 with protease L10I, V11I, T12E, I15V, L19I, R41K, M46L, L63P, A71T, V82A, L90M mutation in phytohemagglutininin-activated PBMC assessed as inhibition of p24G protein production; assay type: functional, organism-based; summary of the method: as §1
[6] = tested on: Human immunodeficiency virus 1; test: Antiviral activity against multidrug-resistant HIV1 with protease L10I, K14R, R41K, M46L, I54V, L63P, A71V, V82A, L90M, I93L mutation in phytohemagglutininin-activated PBMC assessed as inhibition of p24Gag protein production; assay type: functional, organism-based; summary of the method: as §1
[7] = tested on: Human immunodeficiency virus 1; test: Antiviral activity against multidrug-resistant HIV1 with protease L10I, K14R, L33I, M36I, M46I, F53I, K55R, I62V, L63P, A71V, G73S, V82A, L90M, I93L mutation in phytohemagglutininin-activated PBMC assessed as inhibition of p24G protein production; assay type: functional, organism-based; summary of the method: as §1
[8] = tested on: Human immunodeficiency virus 1; test: Antiviral activity against multidrug-resistant HIV1/A with protease mutation in phytohemagglutininin-activated PBMC assessed as inhibition of p24G protein production; assay type: functional, organism-based
[9] = tested on: Human immunodeficiency virus 1; test: Antiviral activity against multidrug-resistant HIV1/C with protease mutation in phytohemagglutininin-activated PBMC assessed as inhibition of p24G protein production; assay type: functional, organism-based
[10] = read-out: ID50 (the source's name)

Chain of Protease (Q9YQ12 whole entry): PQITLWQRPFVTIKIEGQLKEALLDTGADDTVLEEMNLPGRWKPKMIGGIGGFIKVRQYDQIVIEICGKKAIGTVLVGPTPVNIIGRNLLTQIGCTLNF

SMILES	Ki (Protease)	IC50 ([1]; read-out: IC50)	IC50 [3]	IC50 [6]	IC50 [7]	IC50 [8]	also measured
COc1ccc(S(=O)(=O)N(CC(C)C)C[C@@H](O)[C@H](Cc2ccccc2)NC(=O)O[C@H]2CCOCOC2)cc1	0.16 nM	30 nM					
COc1ccc(S(=O)(=O)N(CC(C)C)C[C@@H](O)[C@H](Cc2ccccc2)NC(=O)OC2CCCCCC2)cc1	27 nM						
COc1ccc(S(=O)(=O)N(CC(C)C)C[C@@H](O)[C@H](Cc2ccccc2)NC(=O)OC2COCCN(C)CCOC2)cc1	19 nM	> 1000 nM					
CC(C)c1nc(CN(C)C(=O)N[C@H](C(=O)N[C@@H](Cc2ccccc2)C[C@H](O)[C@H](Cc2ccccc2)NC(=O)OCc2cncs2)C(C)C)cs1 [RITONAVIR]			34 nM	> 1000 nM	> 1000 nM	> 1000 nM	IC50 [2]: > 1000 nM; IC50 [4]: > 1000 nM; IC50 [5]: > 1000 nM; IC50 [9]: > 1000 nM
COc1ccc(S(=O)(=O)N(CC(C)C)C[C@@H](O)[C@H](Cc2ccccc2)NC(=O)OC2COCCS(=O)(=O)CCOC2)cc1	1.9 nM	> 1000 nM					
CC(C)(C)NC(=O)[C@@H]1CN(Cc2cccnc2)CCN1C[C@@H](O)C[C@@H](Cc1ccccc1)C(=O)N[C@H]1c2ccccc2C[C@H]1O			26 nM	> 1000 nM	> 1000 nM	> 1000 nM	IC50 [2]: > 1000 nM; IC50 [4]: > 1000 nM; IC50 [5]: 290 nM; IC50 [9]: > 1000 nM
COc1ccc(S(=O)(=O)N(CC(C)C)C[C@@H](O)[C@H](Cc2ccccc2)NC(=O)OC2COCCOCOCCOC2)cc1	6.3 nM	> 1000 nM					
CC(C)CN(C[C@@H](O)[C@H](Cc1ccccc1)NC(=O)O[C@H]1CO[C@H]2OCC[C@H]21)S(=O)(=O)c1ccc(N)cc1			3.5 nM	4 nM	26 nM	3 nM	IC50 [1, 10]: 1.6 nM
COc1ccc(S(=O)(=O)N(CC(C)C)C[C@@H](O)[C@H](Cc2ccccc2)NC(=O)O[C@@H]2CCCOCOC2)cc1	0.16 nM						
COc1ccc(S(=O)(=O)N(CC(C)C)C[C@@H](O)[C@H](Cc2ccccc2)NC(=O)O[C@H]2CCCOCOC2)cc1	0.15 nM						
COc1ccc(S(=O)(=O)N(CC(C)C)C[C@@H](O)[C@H](Cc2ccccc2)NC(=O)OC2COCCOCCOCCOC2)cc1	33 nM						
COc1ccc(S(=O)(=O)N(CC(C)C)C[C@@H](O)[C@H](Cc2ccccc2)NC(=O)O[C@H]2CCCOCC2)cc1	0.74 nM						
COc1ccc(S(=O)(=O)N(CC(C)C)C[C@@H](O)[C@H](Cc2ccccc2)NC(=O)O[C@H]2CO[C@H]3OCC[C@H]32)cc1							IC50 [1, 10]: 1.2 nM
COc1ccc(S(=O)(=O)N(CC(C)C)C[C@@H](O)[C@H](Cc2ccccc2)NC(=O)OC2COCOC2)cc1	0.041 nM	3.4 nM	6 nM	64 nM	230 nM	13 nM	IC50 [2]: 110 nM; IC50 [4]: 330 nM; IC50 [5]: 300 nM; IC50 [9]: 160 nM
COc1ccc(S(=O)(=O)N(CC(C)C)C[C@@H](O)[C@H](Cc2ccccc2)NC(=O)O[C@@H]2CCOCOC2)cc1		4.9 nM	20 nM	220 nM	340 nM	20 nM	IC50 [2]: 250 nM; IC50 [4]: 500 nM; IC50 [5]: 360 nM; IC50 [9]: 210 nM
COc1ccc(S(=O)(=O)N(CC(C)C)C[C@@H](O)[C@H](Cc2ccccc2)NC(=O)OC2COCCOCCOC2)cc1	16 nM						
CC(C)CN(C[C@@H](O)[C@H](Cc1ccccc1)NC(=O)O[C@H]1CCOC1)S(=O)(=O)c1ccc(N)cc1			33 nM	290 nM	320 nM	100 nM	IC50 [2]: 300 nM; IC50 [4]: 430 nM; IC50 [5]: 340 nM; IC50 [9]: 230 nM
COc1ccc(S(=O)(=O)N(CC(C)C)C[C@@H](O)[C@H](Cc2ccccc2)NC(=O)O[C@@H]2CCCCOC2)cc1	0.81 nM						
